Data: ChEMBL document CHEMBL5058577, “EUbOPEN Chemogenomics Library 2 (Multiplex)” (2022)

Tested on: Fibroblast
Assay: Multiplex assay against human fibroblast
Format: toxicity, cell-based
In short: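 Cells were classed with CellPathfinder machine-learning gating, first as Hoechst high-intensity objects or normal cells, then (normal cells) as healthy, pyknosed or fragmented nuclei, and finally (pyknosed cells) as mitotic or apoptotic. Staining of live cells at seeding used Hoechst33342, BioTracker Green Microtubule Cytoskeleton Dye, MitoTracker Red and Annexin V Alexa Fluor 680, with imaging on a CQ1 microscope at 37°C and 5% CO2 after compound addition. Tubulin, mitochondrial-mass and membrane-permeability phenotypes are per cents of healthy-nucleus cells.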

[1] = 12 h, 1 µM, compound concentration 1 uM, replicate 1
[2] = 12 h, 1 µM, compound concentration 1 uM, replicate 2
[3] = 12 h, 10 µM, compound concentration 10 uM, replicate 1
[4] = 12 h, 10 µM, compound concentration 10 uM, replicate 2
[5] = 24 h, 1 µM, compound concentration 1 uM, replicate 1
[6] = 24 h, 1 µM, compound concentration 1 uM, replicate 2
[7] = 24 h, 10 µM, compound concentration 10 uM, replicate 1
[8] = 24 h, 10 µM, compound concentration 10 uM, replicate 2
[9] = 48 h, 1 µM, compound concentration 1 uM, replicate 1
[10] = 48 h, 1 µM, compound concentration 1 uM, replicate 2
[11] = 48 h, 10 µM, compound concentration 10 uM, replicate 1
[12] = 48 h, 10 µM, compound concentration 10 uM, replicate 2

N#Cc1c(Oc2cccc(OS(=O)(=O)CCCC(F)(F)F)c2)cccc1C(F)(F)F
Population Apoptotic (%) [1]: 51%
Population Fragmented Nuclei (%) [1]: 13%
Population Healthy Nuclei (%) [1]: 63%
Population Hoechst High Intensity Objects (%) [1]: 2%
Population Membrane Permeable-Phenotype (%) [1]: 1%
Population Mitochondria Different-Phenotype (%) [1]: 7%
Population Mitotic Cells (%) [1]: 48%
Population Normal (%) [1]: 97%
Population Pyknosed Nuclei (%) [1]: 23%
Population Tubulin-Different-Phenotype (%) [1]: 38%
Total Cell Count [1]: 146
Population Apoptotic (%) [2]: 38%
Population Fragmented Nuclei (%) [2]: 27%
Population Healthy Nuclei (%) [2]: 48%
Population Hoechst High Intensity Objects (%) [2]: 7%
Population Membrane Permeable-Phenotype (%) [2]: 9%
Population Mitotic Cells (%) [2]: 61%
Population Normal (%) [2]: 92%
Population Pyknosed Nuclei (%) [2]: 24%
Population Tubulin-Different-Phenotype (%) [2]: 59%
Total Cell Count [2]: 148
Population Apoptotic (%) [3]: 31%
Population Fragmented Nuclei (%) [3]: 14%
Population Healthy Nuclei (%) [3]: 59%
Population Hoechst High Intensity Objects (%) [3]: 6%
Population Membrane Permeable-Phenotype (%) [3]: 1%
Population Mitochondria Different-Phenotype (%) [3]: 7%
Population Mitotic Cells (%) [3]: 68%
Population Normal (%) [3]: 93%
Population Pyknosed Nuclei (%) [3]: 26%
Population Tubulin-Different-Phenotype (%) [3]: 36%
Total Cell Count [3]: 180
Population Apoptotic (%) [4]: 66%
Population Fragmented Nuclei (%) [4]: 42%
Population Healthy Nuclei (%) [4]: 22%
Population Hoechst High Intensity Objects (%) [4]: 7%
Population Membrane Permeable-Phenotype (%) [4]: 13%
Population Mitochondria Different-Phenotype (%) [4]: 3%
Population Mitotic Cells (%) [4]: 33%
Population Normal (%) [4]: 92%
Population Pyknosed Nuclei (%) [4]: 35%
Population Tubulin-Different-Phenotype (%) [4]: 75%
Total Cell Count [4]: 138
Population Apoptotic (%) [5]: 50%
Population Fragmented Nuclei (%) [5]: 20%
Population Healthy Nuclei (%) [5]: 62%
Population Hoechst High Intensity Objects (%) [5]: 6%
Population Membrane Permeable-Phenotype (%) [5]: 1%
Population Mitochondria Different-Phenotype (%) [5]: 4%
Population Mitotic Cells (%) [5]: 50%
Population Normal (%) [5]: 93%
Population Pyknosed Nuclei (%) [5]: 17%
Population Tubulin-Different-Phenotype (%) [5]: 45%
Total Cell Count [5]: 148
Population Apoptotic (%) [6]: 54%
Population Fragmented Nuclei (%) [6]: 33%
Population Healthy Nuclei (%) [6]: 50%
Population Hoechst High Intensity Objects (%) [6]: 3%
Population Membrane Permeable-Phenotype (%) [6]: 5%
Population Mitochondria Different-Phenotype (%) [6]: 5%
Population Mitotic Cells (%) [6]: 45%
Population Normal (%) [6]: 96%
Population Pyknosed Nuclei (%) [6]: 16%
Population Tubulin-Different-Phenotype (%) [6]: 57%
Total Cell Count [6]: 147
Population Apoptotic (%) [7]: 44%
Population Fragmented Nuclei (%) [7]: 13%
Population Healthy Nuclei (%) [7]: 59%
Population Hoechst High Intensity Objects (%) [7]: 5%
Population Membrane Permeable-Phenotype (%) [7]: 4%
Population Mitochondria Different-Phenotype (%) [7]: 12%
Population Mitotic Cells (%) [7]: 55%
Population Normal (%) [7]: 94%
Population Pyknosed Nuclei (%) [7]: 27%
Population Tubulin-Different-Phenotype (%) [7]: 43%
Total Cell Count [7]: 174
Population Apoptotic (%) [8]: 61%
Population Fragmented Nuclei (%) [8]: 40%
Population Healthy Nuclei (%) [8]: 23%
Population Hoechst High Intensity Objects (%) [8]: 8%
Population Membrane Permeable-Phenotype (%) [8]: 18%
Population Mitochondria Different-Phenotype (%) [8]: 22%
Population Mitotic Cells (%) [8]: 38%
Population Normal (%) [8]: 91%
Population Pyknosed Nuclei (%) [8]: 36%
Population Tubulin-Different-Phenotype (%) [8]: 77%
Total Cell Count [8]: 127
Population Apoptotic (%) [9]: 60%
Population Fragmented Nuclei (%) [9]: 18%
Population Healthy Nuclei (%) [9]: 66%
Population Hoechst High Intensity Objects (%) [9]: 7%
Population Membrane Permeable-Phenotype (%) [9]: 1%
Population Mitochondria Different-Phenotype (%) [9]: 5%
Population Mitotic Cells (%) [9]: 40%
Population Normal (%) [9]: 92%
Population Pyknosed Nuclei (%) [9]: 14%
Population Tubulin-Different-Phenotype (%) [9]: 42%
Total Cell Count [9]: 145
Population Apoptotic (%) [10]: 38%
Population Fragmented Nuclei (%) [10]: 26%
Population Healthy Nuclei (%) [10]: 59%
Population Hoechst High Intensity Objects (%) [10]: 5%
Population Membrane Permeable-Phenotype (%) [10]: 13%
Population Mitochondria Different-Phenotype (%) [10]: 2%
Population Mitotic Cells (%) [10]: 61%
Population Normal (%) [10]: 94%
Population Tubulin-Different-Phenotype (%) [10]: 56%
Total Cell Count [10]: 133
Population Apoptotic (%) [11]: 52%
Population Fragmented Nuclei (%) [11]: 20%
Population Healthy Nuclei (%) [11]: 54%
Population Hoechst High Intensity Objects (%) [11]: 9%
Population Membrane Permeable-Phenotype (%) [11]: 2%
Population Mitochondria Different-Phenotype (%) [11]: 12%
Population Mitotic Cells (%) [11]: 47%
Population Normal (%) [11]: 90%
Population Pyknosed Nuclei (%) [11]: 24%
Population Tubulin-Different-Phenotype (%) [11]: 47%
Total Cell Count [11]: 172
Population Apoptotic (%) [12]: 59%
Population Fragmented Nuclei (%) [12]: 43%
Population Healthy Nuclei (%) [12]: 31%
Population Hoechst High Intensity Objects (%) [12]: 2%
Population Membrane Permeable-Phenotype (%) [12]: 23%
Population Mitochondria Different-Phenotype (%) [12]: 15%
Population Mitotic Cells (%) [12]: 40%
Population Normal (%) [12]: 97%
Population Pyknosed Nuclei (%) [12]: 25%
Population Tubulin-Different-Phenotype (%) [12]: 89%
Total Cell Count [12]: 150
